One molecule from ChEMBL document CHEMBL4052826, “Design and Synthesis of Novel Reactive Oxygen Species Inducers for the Treatment of Pancreatic Ductal Adenocarcinoma” (J Med Chem, 2018) can be followed below.

SMILES strings stand for the structures. Calls of active or inactive are those of the source. The calls are words filed in the database; no cut-off is given here.

Series [1] deals with Mus musculus. The series can be described thus: Induction of unfolded protein response in tumor of NOD/SCID mouse xenografted with MIAPaCa2 cells assessed as upregulation of CHOP expression at 5 mg/kg, ip administered 5 times a week until day 44 by Western blot method. It counts as functional, organism-based. In outline:
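Dosed ip in 5% DMSO/60% propylene glycol/35% saline, five days on/two off, until day 44, versus vehicle. Tumor lysates immunoblotted with primary antibodies, Dylight 800 secondary, fluorescent scan.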
(In general: In western blotting, separated proteins are transferred to a membrane and probed.)

Series [2] deals with MIA PaCa-2. The series can be described thus: Antitumor activity against human MIAPaCa2 cells xenografted in NOD/SCID mouse assessed as delay of tumor growth at 5 mg/kg, ip administered 5 times a week until day 44 followed by dose escalation up to 20 mg/kg until day 67. It counts as functional, organism-based. In outline: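 Subcutaneous MIA PaCa-2 flank xenografts in NOD/SCID mice, randomized at 65 mm3. Dosing was 5 mg/kg ip in 5% DMSO/60% propylene glycol/35% saline, five days on and two off, to day 44. Two mice per group then continued with the dose gradually raised to 20 mg/kg until day 67. Tumor volume was taken by caliper and body weight monitored.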

Series [3] concerns MIA PaCa-2. Kind of series: Inhibition of mtDNA transcription from HSP1 promoter in human MIAPaCa2 cells at 5 times IC50 after 4 hrs by Bru-seq analysis. It counts as functional, cell-based. Put shortly: (§1)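 Nascent RNA sequencing (Bru-seq): 4×10^6 MIA PaCa-2 cells seeded in 10 cm dishes, treated next day for 4 h with drug or DMSO. Bromouridine (2 mM final) added for the last 30 min. Total RNA taken in TRIZOL; labeled RNA immunocaptured, converted to cDNA libraries and deep sequenced. Signal compared with DMSO-treated cells.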

In series [4] the test system is PANC-1. The series can be described thus: Induction of unfolded protein response in human PANC1 cells assessed as upregulation of GRP78 expression at 2 uM by Western blot analysis. In kind it is functional, cell-based. The note with it: TDE = time-dependent effect. Put shortly:
(§2)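 Cells (4×10^5) seeded in 60 mm dishes, cultured in RPMI1640 with 10% FBS, 5% CO2, 37°C, then compound-treated. Lysed 30 min at 4°C, BCA-quantified, 40 μg protein resolved by SDS-PAGE, transferred to PVDF, probed overnight at 4°C with primary antibodies (1:1000; GAPDH or actin loading control), then Dylight 800 secondary; fluorescence scanned. Bands normalized to loading control; mean ± SD, three independent experiments.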

For series [5], the system named is MIA PaCa-2. Kind of series: Inhibition of mtDNA transcription from LSP promoter in human MIAPaCa2 cells at 5 times IC50 after 4 hrs by Bru-seq analysis. In kind it is functional, cell-based. In outline:
as §1

The subject of series [6] is MIA PaCa-2. Kind of series: Induction of reactive oxygen species generation in human MIAPaCa2 cells at 1.1 to 10 uM after 24 hrs in presence of NAC by H2DCFDA reactivity assay. In kind it is functional, cell-based. Put shortly: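 H2DCFDA assay. Trypsinized MIA PaCa-2 cells in suspension were loaded with 20 μM H2DCFDA for 30 min at 37°C, washed and plated at 20,000/well. After 30 min they were treated with compound at 10, 3.3 or 1.1 μM. Fluorescence was read at 493/523 nm over time. DMSO basal and unstained controls were included. NAC pretreatment, where used, was 5 mM for 30 min. Duplicates, three independent experiments.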

Series [7] deals with MIA PaCa-2. Kind of series: Cytotoxicity against gemcitabine-resistant human MIAPaCa2 cells assessed as decrease in cell proliferation after 72 hrs by MTT assay. In kind it is functional, cell-based. Put shortly: (§3)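 MTT assay. Cells (3000–8000/well) attached overnight in RPMI1640 with 10% FBS; the GR line was kept with 200 nM gemcitabine. Serial dilutions (30 nM–10 μM for most lines) were applied for 72 h. MTT was added at a final 300 μg/mL for 3 h at 37°C, formazan was dissolved in DMSO and A570 read. Inhibition = (1 − OD treated/OD control) × 100. IC50 given as mean ± SD, three independent experiments.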
A general note: Formazan colour is commonly taken as a measure of viable cells.

Series [8] in a line: Selectivity index, ratio of IC50 for HPDEC to IC50 for human MIAPaCa2 cells. In outline:
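The measurement is MTT cytotoxicity (72 h) in HPV16-E6E7-immortalized HPDE cells and in MIA PaCa-2 cells, both grown in RPMI1640 with 10% FBS. Cells were seeded at 3000–8000/well and attached overnight, then treated with serial dilutions (30 nM–10 μM for most lines). MTT (300 μg/mL final) was added for 3 h at 37°C, formazan was dissolved in DMSO and A570 was read. IC50s are mean ± SD of three experiments; the index is their ratio.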

The subject of series [9] is MIA PaCa-2. Kind of series: Downregulation of Sp3 gene expression in human MIAPaCa2 cells at IC50 to 5 times IC50 after 4 hrs by Bru-seq analysis. It counts as functional, cell-based.
For series [10], the system named is Mus musculus. The series can be described thus: Toxicity in NOD/SCID mouse xenografted with human MIAPaCa2 cells assessed as body weight loss at 5 mg/kg, ip administered 5 times a week until day 44 followed by dose escalation up to 20 mg/kg until day 67. It counts as organism-based. Particulars: in vivo. Put shortly:
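After a 44-day course (ip, five days on/two off, in 5% DMSO/60% propylene glycol/35% saline), two mice per group stayed on study and dose was gradually raised from 5 to 20 mg/kg until day 67 in MIA PaCa-2 flank xenografts in NOD/SCID mice. Body weight monitored; mean ± SEM.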
Background: A xenograft is tissue or cells of one species grown in another, often human tumour cells in immunodeficient mice.

Series [11] concerns Mus musculus. Kind of series: Toxicity in NOD/SCID mouse xenografted with human MIAPaCa2 cells assessed as microscopic changes in lung at 5 mg/kg, ip administered 5 times a week until day 44 by hematoxylin and eosin staining-based inverted microscopic method. In kind it is organism-based. The note with it: in vivo. In outline:
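Necropsy after the 44-day ip course in MIA PaCa-2 xenograft-bearing NOD/SCID mice: heart, kidney, liver, lung, spleen and pancreas fixed in 10% neutral buffered formalin, paraffin-embedded, sectioned and stained with hematoxylin and eosin. Sections examined by inverted microscope at 20X, compared with vehicle-treated animals.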

The subject of series [12] is Mus musculus. Kind of series: Induction of reactive oxygen species generation in tumor of NOD/SCID mouse xenografted with MIAPaCa2 cells assessed as upregulation of NQO1 expression at 5 mg/kg, ip administered 5 times a week until day 44 by Western blot method. It counts as functional, organism-based.
Series [13] deals with MIA PaCa-2. Kind of series: Induction of reactive oxygen species generation in human MIAPaCa2 cells assessed as upregulation of HO-1 expression at 2 uM after 4 to 24 hrs by Western blot analysis. In kind it is functional, cell-based. Put shortly: (§4)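 Immunoblotting. Cells (4×10^5) in 60 mm dishes were treated, lysed 30 min at 4°C and quantified by BCA. 40 μg protein was run on SDS-PAGE and transferred to PVDF. Primary antibodies (1:1000) incubated overnight at 4°C, then Dylight 800 secondary, with fluorescent scanning. Bands were normalized to GAPDH or actin loading controls. Mean ± SD, three independent experiments, Student's t-test.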

The subject of series [14] is PANC-1. The series can be described thus: Induction of unfolded protein response in human PANC1 cells assessed as upregulation of CHOP expression at 2 uM by Western blot analysis. It counts as functional, cell-based. Particulars: TDE = time-dependent effect. In outline:
as §2

In series [15] the test system is MIA PaCa-2. Kind of series: Induction of reactive oxygen species generation in human MIAPaCa2 cells assessed as upregulation of NQO1 expression at 2 uM after 4 to 24 hrs by Western blot analysis. It counts as functional, cell-based. In outline:
as §4

The test system of series [16] is MIA PaCa-2. Kind of series: Cytotoxicity against human MIAPaCa2 cells assessed as decrease in cell proliferation after 72 hrs by MTT assay. It counts as functional, cell-based. In outline: as §3

Turning to `O=C1C(Nc2ccc(-c3ccccc3)cc2)=CC(=O)c2ncncc21`, the result in series [1], in series [2], in [12] and in [13] was Active. Besides, in series [3], the inhibition result is “inactive”. Moreover, the Activity result in series [4] is “Tde”; in [7] it was “Dose-dependent effect”; in [10], “Non-Toxic”; in [11], “Non-Toxic”; in series [14], “Tde”; in series [16] it was “Dose-dependent effect”. In series [5], the inhibition entry is “Active”. Further, the result in series [6], in series [9] and in [15] was inactive. Moreover, the IC50 in series [7] (MIA PaCa-2, 72 h) is 1 µM; in [16] (MIA PaCa-2, 72 h), 0.9 µM. The “Ratio IC50” value in series [8] was determined as 3.

Broadly, the IC50 is the concentration at which inhibition is half-maximal.
